In ChEMBL document CHEMBL2176880 (J Med Chem, 2012):

Key:
[1] = molecular target: T1, Metabotropic glutamate receptor 2 (Homo sapiens, UniProt Q14416); assay: Positive allosteric modulator activity at human mGlu2R expressed in CHO cells incubated for 30 mins by [35S]GTPgammaS binding assay; assay type: functional, cell-based
Target sequence in this assay (Q14416 whole entry): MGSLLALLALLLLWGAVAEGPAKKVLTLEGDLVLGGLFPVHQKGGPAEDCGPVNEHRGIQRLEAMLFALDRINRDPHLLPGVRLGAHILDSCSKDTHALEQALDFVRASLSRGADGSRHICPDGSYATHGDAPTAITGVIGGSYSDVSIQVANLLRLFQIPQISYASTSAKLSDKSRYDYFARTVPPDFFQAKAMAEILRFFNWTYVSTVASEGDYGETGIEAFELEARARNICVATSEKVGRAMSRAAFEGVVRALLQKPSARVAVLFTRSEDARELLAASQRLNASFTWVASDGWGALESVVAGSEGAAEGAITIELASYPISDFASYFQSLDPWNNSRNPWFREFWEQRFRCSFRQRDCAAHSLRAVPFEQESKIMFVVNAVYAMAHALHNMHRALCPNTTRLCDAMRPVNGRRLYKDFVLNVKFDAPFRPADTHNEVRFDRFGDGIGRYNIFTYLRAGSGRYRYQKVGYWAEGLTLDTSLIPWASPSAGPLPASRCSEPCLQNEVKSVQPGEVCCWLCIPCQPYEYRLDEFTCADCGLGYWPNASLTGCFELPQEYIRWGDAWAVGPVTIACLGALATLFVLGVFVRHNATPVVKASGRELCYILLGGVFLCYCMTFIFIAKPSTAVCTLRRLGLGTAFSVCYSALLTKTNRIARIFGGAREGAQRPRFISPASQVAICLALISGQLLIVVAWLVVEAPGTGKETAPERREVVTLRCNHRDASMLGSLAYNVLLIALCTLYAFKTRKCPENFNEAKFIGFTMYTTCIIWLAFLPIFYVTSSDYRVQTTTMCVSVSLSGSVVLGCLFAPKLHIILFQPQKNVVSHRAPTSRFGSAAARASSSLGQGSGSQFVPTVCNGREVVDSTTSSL

[2] = Drug metabolism in human liver microsomes at 5 uM after 15 mins; assay type: ADME, Microsome; details: read-out: Drug metabolism
Method in brief: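 Compound at 5 μM incubated 15 min with human liver microsomes; read-out is % of compound metabolized. Values are the mean of at least two experiments.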

[3] = Drug metabolism in mouse liver microsomes at 5 uM after 15 mins; assay type: ADME, Microsome; details: read-out: Drug metabolism
[4] = molecular target: T1, Metabotropic glutamate receptor 2; assay: Positive allosteric modulator activity at human mGlu2R expressed in CHO cells incubated for 30 mins by [35S]GTPgammaS binding assay relative to control; assay type: functional, cell-based
Target sequence in this assay (Q14416 19-872 limits assumed): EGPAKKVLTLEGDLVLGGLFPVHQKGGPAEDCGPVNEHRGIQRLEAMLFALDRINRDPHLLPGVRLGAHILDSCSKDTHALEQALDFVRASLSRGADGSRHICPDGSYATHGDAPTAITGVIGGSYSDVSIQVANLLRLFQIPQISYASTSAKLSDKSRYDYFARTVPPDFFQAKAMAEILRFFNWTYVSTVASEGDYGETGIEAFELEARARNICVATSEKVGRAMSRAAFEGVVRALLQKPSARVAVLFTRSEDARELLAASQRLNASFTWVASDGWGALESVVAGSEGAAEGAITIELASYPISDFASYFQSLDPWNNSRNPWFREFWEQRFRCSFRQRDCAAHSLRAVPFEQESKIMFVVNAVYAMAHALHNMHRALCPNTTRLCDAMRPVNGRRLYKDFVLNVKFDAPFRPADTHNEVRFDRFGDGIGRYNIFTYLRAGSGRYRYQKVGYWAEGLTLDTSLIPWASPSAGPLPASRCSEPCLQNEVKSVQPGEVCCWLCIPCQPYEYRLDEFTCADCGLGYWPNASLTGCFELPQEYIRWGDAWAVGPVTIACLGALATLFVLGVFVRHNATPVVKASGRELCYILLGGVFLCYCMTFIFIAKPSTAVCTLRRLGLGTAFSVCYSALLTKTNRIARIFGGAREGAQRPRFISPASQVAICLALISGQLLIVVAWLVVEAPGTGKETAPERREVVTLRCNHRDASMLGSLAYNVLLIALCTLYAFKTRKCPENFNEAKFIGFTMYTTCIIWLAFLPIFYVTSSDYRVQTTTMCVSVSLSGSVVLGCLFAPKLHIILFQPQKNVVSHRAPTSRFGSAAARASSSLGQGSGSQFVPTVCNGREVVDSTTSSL

[5] = molecular target: hERG (Homo sapiens, UniProt Q12809); assay: Inhibition of human ERG expressed in HEK293 cells at 3 uM by patch clamp assay; assay type: cell-based; details: HEK293 cells expressing hERG
Sequence of hERG (Q12809 whole entry): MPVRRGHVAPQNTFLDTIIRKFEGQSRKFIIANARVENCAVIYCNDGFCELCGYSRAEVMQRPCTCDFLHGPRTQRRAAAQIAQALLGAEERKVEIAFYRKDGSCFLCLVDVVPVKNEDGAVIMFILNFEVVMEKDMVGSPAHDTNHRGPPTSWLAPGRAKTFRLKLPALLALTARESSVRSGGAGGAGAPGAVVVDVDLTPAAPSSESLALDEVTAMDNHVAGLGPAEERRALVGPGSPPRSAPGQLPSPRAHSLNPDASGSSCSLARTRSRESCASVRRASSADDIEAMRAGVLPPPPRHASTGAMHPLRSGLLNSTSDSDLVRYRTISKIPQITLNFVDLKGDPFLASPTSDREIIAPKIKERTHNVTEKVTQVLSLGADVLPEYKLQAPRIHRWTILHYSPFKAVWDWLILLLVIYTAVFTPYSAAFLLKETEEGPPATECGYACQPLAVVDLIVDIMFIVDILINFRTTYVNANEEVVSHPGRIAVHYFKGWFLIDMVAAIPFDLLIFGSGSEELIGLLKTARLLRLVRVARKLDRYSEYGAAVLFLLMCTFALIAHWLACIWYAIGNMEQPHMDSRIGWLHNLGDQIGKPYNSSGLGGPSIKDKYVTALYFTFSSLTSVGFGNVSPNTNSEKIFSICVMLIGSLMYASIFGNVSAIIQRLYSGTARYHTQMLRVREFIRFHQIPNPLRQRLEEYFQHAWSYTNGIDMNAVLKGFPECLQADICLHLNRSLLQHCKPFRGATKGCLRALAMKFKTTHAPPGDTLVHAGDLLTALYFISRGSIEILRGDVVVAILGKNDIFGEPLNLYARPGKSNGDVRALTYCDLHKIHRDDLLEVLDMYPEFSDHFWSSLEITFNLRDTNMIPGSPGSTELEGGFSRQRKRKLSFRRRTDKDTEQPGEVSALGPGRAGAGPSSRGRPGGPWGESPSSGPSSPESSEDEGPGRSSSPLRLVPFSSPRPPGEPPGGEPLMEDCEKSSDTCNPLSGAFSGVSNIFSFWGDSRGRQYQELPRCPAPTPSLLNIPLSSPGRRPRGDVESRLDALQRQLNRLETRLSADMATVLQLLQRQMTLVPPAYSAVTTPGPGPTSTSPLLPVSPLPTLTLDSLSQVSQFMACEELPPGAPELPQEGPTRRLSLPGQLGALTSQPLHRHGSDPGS
Method in brief: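 HEK293 cells stably expressing hERG, whole-cell currents recorded by automated patch clamp in extracellular solution (mM: 150 NaCl, 4 KCl, 1 MgCl2, 1.8 CaCl2, 10 HEPES, 5 glucose, pH 7.4). Vehicle (0.1% DMSO) applied for 5 min, then compound at 0.1, 0.3 and 3 μM, each applied twice (n = 3). Effect taken after 5 min as the mean current of three pulses; residual current compared with vehicle.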

[6] = Plasma concentration in Swiss mouse at 10 mg/kg, sc administered as single dose measured 1 hr post dose; assay type: ADME, organism-based; parameters: dose 10 mg/kg, route subcutaneous
Method in brief: (§1)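 Swiss mice given a single 10 mg/kg sc dose at 1 mg/mL in 20% HP-β-CD + HCl solution, pH 4. Brain and plasma levels taken 1 h post dose. Values are geometric means of at least two runs.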

[7] = Ratio of drug level in brain to plasma in Swiss mouse at 10 mg/kg, sc administered as single dose measured 1 hr post dose; assay type: ADME, organism-based; parameters: dose 10 mg/kg, route subcutaneous; details: read-out: BPR; method in brief: as §1
[8] = Drug level in Swiss mouse brain at 10 mg/kg, sc administered as single dose measured 1 hr post dose; assay type: ADME, organism-based; parameters: dose 10 mg/kg, route subcutaneous; details: read-out: Drug uptake; method in brief: as §1
[9] = Half life in Sprague-Dawley rat at […], iv; assay type: ADME, organism-based; parameters: dose 2.5 mg/kg, route intravenous; details: in vivo
[10] = Volume of distribution at steady state in Sprague-Dawley rat at […], iv or 10 mg/kg, po; assay type: ADME, organism-based; details: in vivo, read-out: Vdss
[11] = Clearance in Sprague-Dawley rat at […], iv; assay type: ADME, organism-based; parameters: dose 2.5 mg/kg, route intravenous; details: in vivo
[12] = Oral bioavailability in Sprague-Dawley rat at 10 mg/kg; assay type: ADME, organism-based; details: in vivo
[13] = Tmax in Sprague-Dawley rat at […], iv or 10 mg/kg, po; assay type: ADME, organism-based; details: in vivo
[14] = Cmax in Sprague-Dawley rat at […], iv or 10 mg/kg, po; assay type: ADME, organism-based; details: in vivo
[15] = AUC (0 to infinity) in Sprague-Dawley rat at 10 mg/kg, po; assay type: ADME, organism-based; parameters: time infinity, dose 10 mg/kg, route oral; details: plasma

Structure (SMILES)	EC50 [1]	metabolised at […], 5 µM [2]	metabolised at […], 5 µM [3]	Emax [4]	concentration at 1 h [6]	Kp at 1 h [7]	concentration at 1 h [8]	half-life [9]	Vd [10]	clearance [11]	bioavailability [12]	Tmax [13]	Cmax [14]	AUC(0-inf) [15]	inhibition at 3 µM [5]
CCc1nnc2c(C#N)c(N3CCC(c4ccccc4)CC3)ccn12		11%	7%	247%	0.672 µg/mL	0.2	0.135 µg/mL								20%
N#Cc1c(N2CCC(c3ccccc3)CC2)ccn2c(CC3CC3)nnc12		6%	25%	278%											
CCc1nnc2c(C(F)(F)F)c(N3CCC(c4ccccc4)CC3)ccn12	0.116 µM	29%	42%	334%		1.3		1.9 h	1.4 L/kg	3.18 L/h/kg	35%	0.7 h	0.359 µg/mL	1.01 µg·h/mL	36%
N#Cc1c(N2CCC(c3ccccc3)CC2)ccn2c(CN3CCCC3)nnc12	1.12 µM	38%	88%	240%											
CCCc1nnc2c(C#N)c(N3CCC(c4ccccc4)CC3)ccn12	0.299 µM	25%	40%	272%											
FC(F)(F)c1c(N2CCC(F)(c3ccccc3)CC2)ccn2c(CC3CC3)nnc12		18%	13%	292%											84%
CCc1cnc2c(C#N)c(N3CCC(c4ccccc4)CC3)ccn12		74%	82%	225%											
Clc1c(N2CCN(c3ccccc3)CC2)ccn2c(CC3CC3)nnc12	0.944 µM	62%	53%	308%											
CCCCc1nnc2c(C(F)(F)F)c(N3CCC(c4ccccc4)CC3)ccn12		33%	54%	364%											91%
CCCc1cnc2c(C#N)c(N3CCC(c4ccccc4)CC3)ccn12		74%	81%	254%											

Second part, led by results:

EC50 [1]	metabolised at […], 5 µM [2]	metabolised at […], 5 µM [3]	Emax [4]	concentration at 1 h [6]	Kp at 1 h [7]	concentration at 1 h [8]	half-life [9]	Vd [10]	clearance [11]	bioavailability [12]	Tmax [13]	Cmax [14]	AUC(0-inf) [15]	Structure (SMILES)	inhibition at 3 µM [5]
1.23 µM	38%	72%	175%											FC(F)(F)c1c(N2CCC(c3ccccc3)C2)ccn2c(CC3CC3)nnc12 (racemic)	
0.01 µM	2%	16%	306%											Fc1ccc(C2CCN(c3ccn4c(CC5CC5)nnc4c3C(F)(F)F)CC2)c(F)c1	91%
	9%	10%	277%											N#Cc1c(N2CCC(c3ccccc3)CC2)ccn2c(CC(F)(F)F)nnc12	33%
0.4 µM	50%	89%	330%											FC(F)(F)c1c(N2Cc3ccccc3C2)ccn2c(CC3CC3)nnc12	
0.055 µM	13%	8%	300%	1.16 µg/mL	1.8	2.09 µg/mL								FC(F)(F)Cc1nnc2c(Cl)c(N3CCC(c4ccccc4)CC3)ccn12	71%
0.149 µM	52%	86%	278%											FC(F)(F)c1c(N2CCc3ccccc3C2)ccn2c(CC3CC3)nnc12	
0.519 µM	31%	78%	268%											FC(F)(F)c1c(N2CCC(c3cccnc3)CC2)ccn2c(CC3CC3)nnc12	
0.468 µM	12%	31%	196%											COCc1nnc2c(C#N)c(N3CCC(c4ccccc4)CC3)ccn12	
	39%	25%	310%		1.4		2.6 h	1.9 L/kg	1.08 L/h/kg	63%	1.7 h	0.807 µg/mL	5.99 µg·h/mL	FC(F)(F)Cc1nnc2c(Cl)c(N3CCC(F)(c4ccccc4)CC3)ccn12	42%
1.23 µM			207%											CC(C)(C)c1nnc2c(C#N)c(N3CCC(c4ccccc4)CC3)ccn12	
	56%	41%	243%		1.6		2.1 h	5.1 L/kg	4.62 L/h/kg	53%	1.3 h	0.289 µg/mL	1.16 µg·h/mL	FC(F)(F)C1(c2ccccc2)CCN(c2ccn3c(CC4CC4)nnc3c2Cl)CC1	42%
	56%		343%	2.66 µg/mL	1.4	3.83 µg/mL								Clc1c(N2CCC(c3ccccc3)CC2)ccn2c(CC3CC3)nnc12	99%
0.125 µM	24%	41%	259%											N#Cc1c(N2CCC(c3ccccc3)CC2)ccn2c(CC(F)(F)F)cnc12	
0.386 µM	57%	39%	262%											CCc1nnc2c(Cl)c(N3CCC(c4ccccc4)CC3)ccn12	43%
